Cneo AK release: causes C. neoformans cell lysis; adenylate kinase release luminescence, 4 h; normalised: neutral wells 0, clomiphene wells 100; lysis activity, % at 15 µM; 360,000 compounds, 0.2% hits; AID 651654;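 active = mean lysis activity across replicates of at least 80%, whatever share of replicates individually reach that level; inactive = mean lysis activity below 80%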
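Material – log-phase Cryptococcus neoformans yeast cells · Input – 5 × 10^6 yeast cells/mL · Medium – fresh YPD growth medium · Doses – single compound concentration per well · Timing – static 4 h at 37 °C with compound, 1 h detection · Detection – adenylate kinase release luminescence · Read-out – signal increase indicating cell lysis · Control set – Clomiphene as positive lysis control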
miR-122 sensor: blocks miR-122 activity in Huh7 sensor cells; Huh7 miR-122 Renilla luciferase sensor, 48 h; neutral wells = 0, positive control = 100; AID 602342; activation (reporter increase), % at 12.5 µM; 340,000 compounds, 0.3% hits;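 active = mean replicate activation score at least 90 and every replicate individually at or above 90; inconclusive = only one of the two criteria met; inactive = neither criterion met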;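 also: higher luciferase means less miR-122 activity so hits act as miR-122 inhibitors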
E-sel inducer: E-selectin induction on HUVECs; activation, % at 7.58 µM; AID 686992; HUVEC E-selectin immunofluorescence imaging; normalized: neutral wells 0, TNF-alpha wells 100; 260,000 compounds, 0.37% hits;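 active = mean E-selectin-positive cell signal at least 10% of the positive control, reached in at least 60% of replicates, without over 20% cell loss; inconclusive = no rule given, readout overlaps actives, possibly toxicity-flagged; inactive = the rest, including those meeting only one limit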
Target sequence (P16581 whole entry, looked up): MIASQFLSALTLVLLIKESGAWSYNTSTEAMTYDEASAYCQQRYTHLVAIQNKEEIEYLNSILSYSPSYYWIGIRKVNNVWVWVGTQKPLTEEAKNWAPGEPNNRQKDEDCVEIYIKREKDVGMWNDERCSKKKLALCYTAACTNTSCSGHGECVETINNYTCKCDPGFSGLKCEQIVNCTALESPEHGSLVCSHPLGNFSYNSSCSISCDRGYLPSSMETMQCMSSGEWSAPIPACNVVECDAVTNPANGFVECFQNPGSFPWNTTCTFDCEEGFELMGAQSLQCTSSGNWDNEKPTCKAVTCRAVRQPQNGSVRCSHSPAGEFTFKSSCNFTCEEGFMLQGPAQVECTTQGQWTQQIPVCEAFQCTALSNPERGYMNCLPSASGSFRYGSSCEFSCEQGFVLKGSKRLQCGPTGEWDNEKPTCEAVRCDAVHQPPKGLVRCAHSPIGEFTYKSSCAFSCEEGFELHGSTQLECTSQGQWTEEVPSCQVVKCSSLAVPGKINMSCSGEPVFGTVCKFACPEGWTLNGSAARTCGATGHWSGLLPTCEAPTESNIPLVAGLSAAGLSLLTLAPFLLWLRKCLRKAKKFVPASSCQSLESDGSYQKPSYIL
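Read-out basis: % PE-positive cells; Test system: HUVEC primary endothelial cells; Technique: immunofluorescence imaging; Dosing: single-point compound dose.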
DENV2 CPE rescue: DENV2-induced cell death inhibition. DENV2-infected cells, cytopathic effect rescue, plate reader. CPE inhibition, % at 9.99 µM. 350,000 compounds, 1.7% hits; in the data active = CPE inhibition above about 20%, passing the limit was not always enough; inconclusive = no clear call, values can overlap the other calls; tested in BHK-21 cells
Ecoli rRNA inh: selective bacterial rRNA inhibition in E. coli; E. coli WT GFP vs humanized-ribosome RFP mutants, fluorescence, 24 h; hits give low values; DMSO median 0, no signal -100; GFP signal change (wild-type ribosome), % (concentration not given with the values); 350,000 compounds, 1.6% hits;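 active = significant combined selectivity score with lowered wild-type GFP, culture density cut under 30%, mutant RFP and density less affected; inactive = any of these conditions unmet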
Each line names hits and unclear results; the compound was inactive in the other large screens; ! = not active in a repeat; [ ] = another dose, or the depositor's remark. Only some compounds are listed: those with a hit (about 3.1% of all), similar ones and a draw of the others.

CCNC(=O)C[C@H]1C=C[C@H](NS(=O)(=O)c2ccc(C)cc2)[C@@H](CO)O1	none (no result: miR-122 sensor)
C[C@H]1CN([C@@H](C)CO)S(=O)(=O)c2ccc(/C=C/c3ccccc3)cc2O[C@@H]1CN(C)C(=O)NC1CCCC1	none
O=C(/C=C/c1ccccc1)NC(=S)Nc1ccc(N2CCOCC2)c(Cl)c1	none
COCC#Cc1cnc2c(c1)C(=O)N([C@H](C)CO)C[C@H](C)[C@H](CN(C)C(=O)c1cccc(F)c1)O2	none
CCCCN(C(=S)NC(=O)c1ccccc1)c1c(N)n(Cc2ccccc2)c(=O)[nH]c1=O	E-sel inducer 40.4
COc1ccc2c3c(n(C)c2c1)[C@H](CO)N(C(=O)C1CC1)CC31CCN(C)CC1	none (no result: Cneo AK release, miR-122 sensor)
CCc1ccc(-c2cc(C)no2)cc1S(=O)(=O)NCc1ccco1	miR-122 sensor 159 (no result: Cneo AK release, E-sel inducer)
CC(=O)n1cc(/C=N/NC(=O)c2cccc(O)c2)c2ccccc21	Ecoli rRNA inh -22.6
COc1cccc(-c2ccc(C3[C@@H]4CN(S(=O)(=O)c5cn(C)cn5)C[C@H]3N4)cc2)c1 (stereo partly drawn)	DENV2 CPE rescue 131! (no result: Cneo AK release, miR-122 sensor)
COc1ccc(N2CCN(C(=O)C3Cc4ccccc4CN3C(=O)c3ccco3)CC2)cc1 (stereo not drawn)	none (no result: Ecoli rRNA inh)
C[C@H]1CN([C@@H](C)CO)C(=O)c2cc(NC(=O)Nc3ccc(F)cc3)ccc2O[C@@H]1CN(C)S(C)(=O)=O	Cneo AK release 100
C[C@H](CO)N1C[C@H](C)[C@@H](CN(C)Cc2ccc(C(=O)O)cc2)Oc2c(NC(=O)Nc3ccccc3)cccc2C1=O	DENV2 CPE rescue 30
COc1ccc(-c2c[n+](CC(=O)N3c4ccccc4Sc4ccccc43)c3n2CCC3)cc1	Ecoli rRNA inh -45 (no result: Cneo AK release, miR-122 sensor)
Cc1cc(C)nc(NC(=O)c2c(-c3c(Cl)cccc3Cl)noc2C)n1	none (no result: E-sel inducer, DENV2 CPE rescue, Ecoli rRNA inh)
Nc1nc(SCC(=O)N2CCN(c3ccccc3)CC2)n[nH]1	none
C[C@@H]1CN([C@@H](C)CO)C(=O)c2c(c3ccccc3n2C)-c2ccccc2CO[C@H]1CN(C)C(=O)Nc1cccc(C(F)(F)F)c1	none (no result: Cneo AK release, miR-122 sensor, E-sel inducer, DENV2 CPE rescue)
C[C@H]1CN([C@@H](C)CO)C(=O)c2cc(NC(=O)C3CC3)ccc2O[C@H]1CN(C)C(=O)Nc1ccc(C(F)(F)F)cc1	none
CC(OC(=O)c1ccc(C(C)(C)C)cc1)C(=O)NC1CCCCC1C (stereo not drawn)	none (no result: E-sel inducer)
COc1ccc(CNC(=O)C(C)N2C(=O)NC3(CCCCCCC3)C2=O)cc1 (stereo not drawn)	DENV2 CPE rescue 87 (no result: Cneo AK release, miR-122 sensor)
C[C@H]1CN([C@@H](C)CO)C(=O)c2cc(NC(=O)CCN3CCOCC3)ccc2O[C@H]1CN(C)S(=O)(=O)c1cccs1	none
CN(C)CC(=O)Nc1ccc2c(c1)[C@@H]1C[C@H](CC(=O)NC3CCCCC3)O[C@H](CO)[C@@H]1O2	none
C[C@@H]1CCCCO[C@H](CN(C)Cc2ccccc2)[C@H](C)CN([C@H](C)CO)C(=O)c2cc(NC(=O)Nc3ccc(C(F)(F)F)cc3)ccc2O1	none
CC(C)NC(=O)N1[C@H](CO)[C@H]2c3ccccc3N(C(=O)Nc3ccc(F)cc3)C[C@H]21	DENV2 CPE rescue 27.0
C[C@H](CO)N1C[C@H](C)[C@@H](CN(C)S(=O)(=O)c2cn(C)cn2)Oc2c(NC(=O)CCCN(C)C)cccc2C1=O	none (no result: Cneo AK release, miR-122 sensor, E-sel inducer, DENV2 CPE rescue)
COc1ccccc1C(=O)Nc1ccnn1C1CCN(C(=O)c2cnsn2)CC1	DENV2 CPE rescue inconclusive
CCCC(=O)Nc1ccc2c(c1)C(=O)N(C)[C@@H]1CC[C@@H](CC(=O)Nc3cn(C)nc3C)O[C@@H]1CO2	none
C[C@@H]1CN([C@H](C)CO)C(=O)c2cccc(NC(=O)Nc3ccccc3)c2O[C@@H]1CN(C)Cc1ccc(C(=O)O)cc1	none
C[C@H](CO)N1C[C@H](C)[C@H](CN(C)S(=O)(=O)c2ccc(Cl)cc2)OCCCC[C@H](C)Oc2ccc(NC(=O)c3ccccc3)cc2C1=O	DENV2 CPE rescue 21
C[C@@H]1CN([C@@H](C)CO)C(=O)c2cccc(NC(=O)Nc3ccc(C(F)(F)F)cc3)c2O[C@@H]1CN(C)Cc1ccc(C(=O)Nc2ccccc2N)cc1	none (no result: Cneo AK release, miR-122 sensor)
COc1ccc(NS(=O)(=O)c2cc(NC(=O)c3cncc(Br)c3)ccc2OC)cc1	none
Cc1ccc(S(=O)(=O)Nc2ccc3c(c2)CC(=O)N([C@H](C)CO)C[C@H](C)[C@@H](CN(C)C(=O)Nc2ccc(F)cc2)O3)cc1	none
Cc1cc(C(=O)Nc2cccc3c2O[C@@H](CN(C)CC2CCCCC2)[C@@H](C)CN([C@@H](C)CO)C3=O)n(C)n1	miR-122 sensor 94[16.7 µM]
COc1ccc(-c2ccc([C@H]3[C@@H](CO)N4CCCCN(S(=O)(=O)c5cccs5)C[C@@H]34)cc2)cc1	DENV2 CPE rescue 22
CC(C)NC(=O)Nc1cccc2c1O[C@H](CN(C)Cc1ccc(C(=O)O)cc1)[C@H](C)CN([C@H](C)CO)C2=O	none
COC(=O)c1cccc(NC(=S)Nc2ccc(Cl)c(Cl)c2)c1	Ecoli rRNA inh -48 (no result: E-sel inducer)
C[C@H](CO)N1C[C@H](C)[C@@H](CN(C)C(=O)Nc2cccc3ccccc23)OCCCC[C@H](C)Oc2ccc(NS(=O)(=O)c3ccc(F)cc3)cc2C1=O	DENV2 CPE rescue 39
O=C(C[C@H]1C[C@H]2c3cc(NC(=O)c4ccc5c(c4)OCO5)ccc3O[C@H]2[C@H](CO)O1)NCc1cccnc1	none
Cc1noc(C)c1NC(=O)Nc1cccc2c1O[C@@H](CN(C)Cc1ccc(C(F)(F)F)cc1)[C@H](C)CN([C@@H](C)CO)C2=O	E-sel inducer 252.1, DENV2 CPE rescue 23.3
COc1ccccc1NC(=O)Cn1cc(C(=O)c2ccco2)c2ccccc21	Ecoli rRNA inh -26
C[C@H]1CCCCO[C@H](CN(C)Cc2ccccc2)[C@@H](C)CN([C@@H](C)CO)C(=O)c2cc(NC(=O)Nc3ccc(C(F)(F)F)cc3)ccc2O1	DENV2 CPE rescue 39
O=C(/C=C/c1ccco1)NC(=S)Nc1ccc(N2CCOCC2)c(Cl)c1	miR-122 sensor 103.9 (no result: E-sel inducer, DENV2 CPE rescue, Ecoli rRNA inh)
Cc1cc(C)c2nc(SC(C)C(=O)NCC(=O)Nc3ccc(F)c(F)c3F)cc(C)c2c1 (stereo not drawn)	DENV2 CPE rescue 27.8 (no result: Cneo AK release, miR-122 sensor, E-sel inducer)
O=C(NCCS(=O)(=O)NCc1ccc(F)cc1)c1ccc2c(c1)OCO2	DENV2 CPE rescue 74.9 (no result: miR-122 sensor, E-sel inducer)
O=C(C[C@@H]1CC[C@@H]2[C@H](COC[C@H](O)CN2S(=O)(=O)c2ccccc2)O1)N1CCOCC1	none
CCn1cc(C(=O)NCCc2ccc(Cl)cc2)c(=O)c2cc(S(=O)(=O)N(C)C)ccc21	none (no result: E-sel inducer)
O=C(COC(=O)c1ccccc1O)NNC(=O)c1ccc(Br)cc1	none (no result: miR-122 sensor)
O=C(Nc1ccc(F)cc1)N1CC(=O)N2[C@H](CO)[C@H](c3ccc(C#CC4CC4)cc3)[C@H]2C1	DENV2 CPE rescue 35 (no result: Cneo AK release, miR-122 sensor)
C[C@@H]1CN([C@H](C)CO)C(=O)c2cc(NC(=O)Nc3cccc4ccccc34)ccc2O[C@@H](C)CCCCO[C@@H]1CN(C)Cc1ccc(C(F)(F)F)cc1	DENV2 CPE rescue 72
CC1CCC(C(C)C)C(OC(=O)Cn2c(-c3ccc(F)cc3)[n+](C)c3ccccc32)C1 (stereo not drawn)	none (no result: miR-122 sensor)
O=C(C1CCC1)N1CC2(C1)[C@@H](c1ccccc1)[C@@H](CO)N2C(=O)c1cccnc1	none (no result: Cneo AK release, miR-122 sensor)
Cn1c2ccccc2c2cc(/C=N/NC(=O)c3cc(O)cc(O)c3)ccc21	E-sel inducer 74.3
COC(=O)[C@@H]1C[C@H]2CC[C@H](O)C[C@H]2N1Cc1ccc(C(F)(F)F)cc1	DENV2 CPE rescue 60.8

Screening results (PubChem BioAssay)
